Results reported in ChEMBL document CHEMBL1157559, “Synthesis and biological evaluation of novel pyrazolyl-2,4-thiazolidinediones as anti-inflammatory and neuroprotective agents” (Bioorg Med Chem, 2010).
Calls of active or inactive are those of the source. No cut-off for these calls is given here.

Assays:
[1] = Acute toxicity in po dosed Swiss albino mouse after 24 hrs; format: organism-based; conditions: in vivo, read-out: ALD50
How it was run: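 Four groups of five Swiss albino mice (20–30 g), fasted 24 h beforehand, given compounds orally at graded doses of 0–300 mg/kg. Mortality recorded at each dose level after 24 h to estimate the acute lethal dose (ALD50).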

THP-1 [2] = assay: Cytotoxicity against LPS and IFN-gamma-stimulated human THP1 cells after 24 hrs; format: functional, cell-based; conditions: THP-1, 24 h
How it was run: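 THP-1 cells, 24-well, in DMEM-F12 with 5% FBS. Compound or DMSO added 15 min before LPS 0.5 µg/mL plus IFN-γ 150 U/mL. After 24 h, LDH release (fraction of Triton-lysed value, OD 490) and MTT were read. EC50 taken from curves of at least three independent experiments; the lower of the two assay values was reported.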

THP-1 [3] = assay: Inhibition of MCP1 release in human THP1 cells after 24 hrs by ELISA; format: functional, cell-based
How it was run: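 THP-1 cells pretreated 15 min with compound, then stimulated with LPS 0.5 µg/mL plus IFN-γ 150 U/mL. After 24 h, MCP-1 (ng/mL) measured in cell-free medium by ELISA.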

SH-SY5Y = assay: Antineurotoxicity in human SH-SY5Y cells assessed as inhibition human THP1 cell supernatant-induced cytotoxicity compound pretreated 24 to 48 hrs to THP1 cells measured after 72 hrs of supernatant addition; format: functional, cell-based
How it was run: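 THP-1 cells in DMEM-F12 with 5% FBS, pretreated 15 min with compound or DMSO, then stimulated with LPS 0.5 µg/mL plus IFN-γ 150 U/mL for 24 or 48 h. Cell-free supernatant transferred to SH-SY5Y cells plated 24 h earlier. After 72 h, viability by LDH release and MTT. IC50 from curves of at least three independent experiments.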

Rattus norvegicus [4] = assay: Antiinflammatory activity in Wistar albino rat acute inflammatory model assessed as inhibition of formalin-induced paw edema at 20 mg/kg, po administered 1 hr before formalin challenge measured after 1 hr by plethysmometer relative to control; format: functional; design: scale not given: the % may be the effect or the level left
How it was run: (§1)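 Male Wistar rats, 180–200 g, groups of five. Test compound 20 mg/kg po; 1 h later 0.1 mL 2% formalin injected subplantar into left hind paw under light ether anesthesia. Paw volume by water plethysmometer at 0 and 1, 2, 3, 4 h after formalin. % inhibition = (Vt−V0)control minus (Vt−V0)treated, divided by (Vt−V0)control ×100. Mean ± SEM, ANOVA with Student–Newman–Keuls.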

Rattus norvegicus [5] = assay: Antiinflammatory activity in Wistar albino rat acute inflammatory model assessed as inhibition of formalin-induced paw edema at 20 mg/kg, po administered 1 hr before formalin challenge measured after 2 hrs by plethysmometer relative to control; format: functional; design: scale not given: the % may be the effect or the level left; how it was run: as §1
Rattus norvegicus [6] = assay: Antiinflammatory activity in Wistar albino rat acute inflammatory model assessed as inhibition of formalin-induced paw edema at 20 mg/kg, po administered 1 hr before formalin challenge measured after 3 hrs by plethysmometer relative to control; format: functional; design: scale not given: the % may be the effect or the level left; how it was run: as §1
Rattus norvegicus [7] = assay: Antiinflammatory activity in Wistar albino rat acute inflammatory model assessed as inhibition of formalin-induced paw edema at 20 mg/kg, po administered 1 hr before formalin challenge measured after 4 hrs by plethysmometer relative to control; format: functional; design: scale not given: the % may be the effect or the level left; how it was run: as §1
Rattus norvegicus [8] = assay: Antiinflammatory activity in Wistar albino rat sub-acute inflammatory model assessed as inhibition of formalin-induced paw edema at 20 mg/kg, po administered daily for 7 days by plethysmometer relative to control; format: functional; conditions: 168 h
How it was run: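 Rats dosed orally at 20 mg/kg daily for 7 consecutive days. 0.1 mL 2% formalin given subplantar in left hind paw under light ether 1 h after the first oral dose, with a second injection on day 3. Paw edema weight (g) measured on day 8. % inhibition = (control − treated)/control ×100. Groups of five.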

Rattus norvegicus [9] = assay: Antiinflammatory activity in Wistar albino rat sub-acute inflammatory model assessed as inhibition of turpentine oil-induced granuloma pouch exudate volume at 20 mg/kg, po 1 hr before turpentine oil challenge for 7 days assessed measured on day 8; format: functional
How it was run: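 Male rats 120–150 g, five per group. Subcutaneous dorsal pouch made under ether with 2 mL air, then 0.5 mL turpentine oil injected. Compound 20 mg/kg po 1 h before turpentine, then daily for seven days. On day 8 exudate drawn by syringe under anesthesia and volume measured. % inhibition = (Vcontrol − Vtreated)/Vcontrol ×100.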

Rattus norvegicus [10] = assay: Gastrointestinal toxicity in Wistar albino rat assessed as ulceration at 100 mg/kg/day, po administered twice daily for 3 days; format: organism-based; design: route oral; conditions: in vivo, 72 h
How it was run: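 Male rats 180–200 g, groups of five, fasted 12 h with water available. Compounds given orally as two equal doses at 0 and 12 h, 100 mg/kg per day, for three successive days; vehicle control 1% gum acacia. Rats killed 6 h after last dose. Stomach opened along greater curvature, washed with cold saline and inspected under 3× lens for hyperemia, hemorrhage, erosions or ulcers.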

Rattus norvegicus [11] = assay: Antiinflammatory activity in po dosed Wistar albino rat acute inflammatory model assessed as inhibition of formalin-induced paw edema administered 1 hr before formalin challenge measured after 3 hrs by plethysmometer; format: functional
How it was run: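 Rats dosed orally at 5, 10, 20, 40 and 50 mg/kg body weight. Edema volume inhibition measured 3 h after subplantar formalin (2%, 0.1 mL), and ED50 determined from these doses.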

HL-60 = assay: Inhibition of phagocyte respiratory burst in human HL60 cells after 6 to 7 days by luminol-induced chemiluminescence; format: functional, cell-based
How it was run: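 HL-60 cells differentiated 6–7 days in DMEM-F12 with 10% FBS and 1.3% DMSO, washed into serum-free, phenol red-free medium, then held 30 min at 37 °C before compound or DMSO was added. Luminol injected, 7.5 min baseline recorded, then FMLP injected (final 1 µM; luminol 5 mM; DMSO 0.5%). Chemiluminescence recorded 30 min at 37 °C; read-out was area under the curve.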

With `O=C1S/C(=C\c2cn(-c3ccccc3)nc2-c2ccc(Cl)cc2)C(=O)N1Cc1cccc(Br)c1` the LD50 at 24 h [1] was over 300 mg/kg, the EC50 (THP-1 [2]) was 5 µM and the inhibition (THP-1 [3]) was “inactive”. The IC50 (SH-SY5Y) was 8 µM.
For `Cc1ccc(-c2cc(C(F)(F)F)nn2-c2ccc(S(N)(=O)=O)cc2)cc1` [CELECOXIB], the Activity (Rattus norvegicus [4]) was 41%, the Activity (Rattus norvegicus [5]) was 50% and the Activity (Rattus norvegicus [6]) was 60%. For the same compound, the Activity (Rattus norvegicus [7]) was 68%, the inhibition in vivo at 20 mg/kg (Rattus norvegicus [8]) was 50% and the inhibition in vivo at 20 mg/kg (Rattus norvegicus [9]) was 54%. It also gave an Activity (Rattus norvegicus [10]) of 0%, an ED50 (Rattus norvegicus [11]) of 14.3 mg/kg and an EC50 (THP-1 [2]) of 50 µM. The inhibition (THP-1 [3]) was “inactive” and the IC50 (SH-SY5Y) was 5 µM.
For `O=C1S/C(=C\c2cn(-c3ccccc3)nc2-c2ccc(Cl)cc2)C(=O)N1Cc1ccc(Cl)cc1`, the LD50 at 24 h [1] was over 300 mg/kg, the EC50 (THP-1 [2]) was 4 µM and the inhibition (THP-1 [3]) was “inactive”.
With `CCCN1C(=O)S/C(=C\c2cn(-c3ccccc3)nc2-c2ccccc2)C1=O` the LD50 at 24 h [1] was over 300 mg/kg, the EC50 (THP-1 [2]) was over 100 µM and the inhibition (THP-1 [3]) was “inactive”.
With `O=C1S/C(=C\c2cn(-c3ccccc3)nc2-c2ccc(Cl)cc2)C(=O)N1Cc1ccccc1` the LD50 at 24 h [1] was over 300 mg/kg, the EC50 (THP-1 [2]) was 1 µM and the inhibition (THP-1 [3]) was “inactive”. The IC50 (SH-SY5Y) was 8 µM.
For `C=CCN1C(=O)S/C(=C\c2cn(-c3ccccc3)nc2-c2ccccc2)C1=O`, the LD50 at 24 h [1] was over 300 mg/kg, the EC50 (THP-1 [2]) was over 100 µM and the inhibition (THP-1 [3]) was “inactive”. The IC50 (SH-SY5Y) was 50 µM.
`O=C1NC(=O)/C(=C/c2cn(-c3ccccc3)nc2-c2ccc(Cl)cc2)S1` showed an Activity (Rattus norvegicus [4]) of 41%, an Activity (Rattus norvegicus [5]) of 50% and an Activity (Rattus norvegicus [6]) of 74%. It also gave an Activity (Rattus norvegicus [7]) of 74%, an inhibition in vivo at 20 mg/kg (Rattus norvegicus [8]) of 42% and an inhibition in vivo at 20 mg/kg (Rattus norvegicus [9]) of 44%. For the same compound, the LD50 at 24 h [1] was over 300 mg/kg, the ED50 (Rattus norvegicus [11]) was 13 mg/kg and the EC50 (THP-1 [2]) was over 100 µM. For the same compound, the inhibition (THP-1 [3]) was “inactive” and the IC50 (HL-60) was 0.8 µM.
